Experimental data: ChEMBL document CHEMBL4145570, “Structures and Biological Evaluation of Monoterpenoid Glycosides from the Roots of Paeonia lactiflora” (J Nat Prod, 2018)
The source made the active and inactive calls. The calls are words filed in the database; no cut-off is given here.

Experiments:
RAW264.7 [1] = assay: Antiinflammatory activity in mouse RAW264.7 cells assessed as inhibition of LPS-induced NO production at 40 uM relative to control; format: functional
RAW264.7 [2] = assay: Antiinflammatory activity in mouse RAW264.7 cells assessed as inhibition of LPS-induced NO production at 20 uM relative to control; format: functional
A2780 = assay: Cytotoxicity against human A2780 cells assessed as decrease in cell viability at 10 uM after 24 hrs by MTT assay; format: functional, cell-based
RAW264.7 [3] = assay: Antiinflammatory activity in mouse RAW264.7 cells assessed as inhibition of LPS-induced NO production at 80 uM relative to control; format: functional
RAW264.7 [4] = assay: Cytotoxicity against mouse RAW264.7 cells up to 100 uM; format: cell-based
Procedure, shortened: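 Viability assessed in LPS-stimulated RAW264.7 macrophages during the NO-production assay, at concentrations up to 100 μM.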

HepG2 = assay: Protection against acetaminophen-induced cell injury in human HepG2 cells at 10 uM after 24 hrs by MTT assay; format: functional, cell-based
BGC-823 = assay: Cytotoxicity against human BGC823 cells assessed as decrease in cell viability at 10 uM after 24 hrs by MTT assay; format: functional, cell-based
RAW264.7 [5] = assay: Antiinflammatory activity in mouse RAW264.7 cells assessed as inhibition of LPS-induced NO production; format: functional, cell-based
Procedure, shortened: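 NO release measured in LPS-stimulated RAW264.7 macrophages alongside an unstimulated control group; IC50 derived; dexamethasone as positive control.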

RAW264.7 [6] = assay: Antiinflammatory activity in mouse RAW264.7 cells assessed as inhibition of LPS-induced NO production at 60 uM relative to control; format: functional
A549 = assay: Cytotoxicity against human A549 cells assessed as decrease in cell viability at 10 uM after 24 hrs by MTT assay; format: functional, cell-based
Peritoneal macrophage = assay: Inhibition of LPS-induced TNFalpha secretion in C57BL6J mouse peritoneal macrophages at 10 uM after 24 hrs; format: functional, cell-based
HCT-8 = assay: Cytotoxicity against human HCT8 cells assessed as decrease in cell viability at 10 uM after 24 hrs by MTT assay; format: functional, cell-based
[7] = molecular target: T1, Tyrosine-protein phosphatase non-receptor type 1 (Homo sapiens) (UniProt P18031); assay: Inhibition of PTP1B (unknown origin) at 10 uM
T1 sequence (whole entry): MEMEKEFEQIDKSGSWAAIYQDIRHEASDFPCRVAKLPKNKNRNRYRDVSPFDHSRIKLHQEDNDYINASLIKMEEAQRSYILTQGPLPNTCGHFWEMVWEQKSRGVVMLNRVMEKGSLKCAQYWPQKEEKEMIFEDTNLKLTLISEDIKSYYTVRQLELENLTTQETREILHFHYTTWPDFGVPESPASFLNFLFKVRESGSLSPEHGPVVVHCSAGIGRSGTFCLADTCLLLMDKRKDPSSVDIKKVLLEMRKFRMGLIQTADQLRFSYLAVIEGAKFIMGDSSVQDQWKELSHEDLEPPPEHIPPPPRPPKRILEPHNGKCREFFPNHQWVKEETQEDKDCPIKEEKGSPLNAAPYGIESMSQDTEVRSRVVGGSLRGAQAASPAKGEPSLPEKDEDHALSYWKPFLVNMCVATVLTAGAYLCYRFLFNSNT

RAW264.7 [8] = assay: Antiinflammatory activity in mouse RAW264.7 cells assessed as inhibition of LPS-induced NO production at 10 uM relative to control; format: functional
Bel-7402 = assay: Cytotoxicity against human Bel7402 cells assessed as decrease in cell viability at 10 uM after 24 hrs by MTT assay; format: functional, cell-based

| SMILES | inhibition at 40 µM (RAW264.7 [1]) [%] | inhibition at 20 µM (RAW264.7 [2]) [%] | Activity (A2780) | inhibition at 80 µM (RAW264.7 [3]) [%] | Activity (RAW264.7 [4]) | Activity (HepG2) | Activity (BGC-823) | IC50 (RAW264.7 [5]) [µM] | inhibition at 60 µM (RAW264.7 [6]) [%] | Activity (A549) | inhibition (Peritoneal macrophage) | Activity (HCT-8) | inhibition [7] | inhibition at 10 µM (RAW264.7 [8]) [%] | Activity (Bel-7402) |
| --- | --- | --- | --- | --- | --- | --- | --- | --- | --- | --- | --- | --- | --- | --- | --- |
| CC1=CC(=O)[C@H]2C[C@]1(O[C@@H]1O[C@H](COC(=O)c3ccccc3)[C@@H](O)[C@H](O)[C@H]1O)C2(C)CO (stereo partly specified) | 18.3 | 16.2 | inactive | 45 | Non-Toxic | inactive | inactive | > 100 | 31.9 | inactive | inactive | inactive | inactive | 12.8 | inactive |
| CC1=CC(=O)[C@H]2C[C@@]1(O[C@@H]1O[C@H](CO)[C@@H](O)[C@H](O)[C@H]1O)C2(C)COC(=O)c1ccccc1 (stereo partly specified) | 26 | 19.3 | inactive | 61.7 | Non-Toxic | inactive | inactive | 64.8 | 45.9 | inactive | inactive | inactive | inactive | 25.7 | inactive |
| C[C@]12CC(=O)[C@H]3C[C@@]1(O[C@@H]1O[C@H](CO)[C@@H](O)[C@H](O)[C@H]1O)O[C@@H](O2)[C@H]3COC(=O)c1ccccc1 | 34.9 | 29.6 | inactive | 61 | Non-Toxic | inactive | inactive | 60.1 | 49.9 | inactive | inactive | inactive | inactive | 28 | inactive |
| CC12C(=O)O[C@@]3(C)C[C@@H](O)[C@H]1C[C@]23O[C@@H]1O[C@H](COC(=O)c2ccccc2)[C@@H](O)[C@H](O)[C@H]1O | 28.2 | 24.4 | inactive | 39.4 | Non-Toxic | inactive | inactive | > 100 | 34.8 | inactive | inactive | inactive | inactive | 19.1 | inactive |
| CC(C)c1ccc(CO[C@@H]2O[C@H](CO[C@@H]3O[C@@H](C)[C@H](O)[C@@H](O)[C@H]3O)[C@@H](O)[C@H](O)[C@H]2O)cc1 | 31.1 | 23.6 | inactive | 52.4 | Non-Toxic | inactive | inactive | 97.5 | 38.7 | inactive | inactive | inactive | inactive | 22.2 | inactive |
| C=C[C@@](C)(O)CC/C=C(\C)C(=O)OC[C@H]1O[C@@H](O[C@]23CC4C2(COC(=O)c2ccccc2)[C@H]2O[C@]4(O)C[C@]3(C)O2)[C@H](O)[C@@H](O)[C@@H]1O | 28.1 | 22.6 | inactive | 41.3 | Non-Toxic | inactive | inactive | > 100 | 38.1 | inactive | inactive | inactive | inactive | 9.85 | inactive |
| CC1(C)[C@@H]2C[C@H]1[C@@H](O)C[C@@H]2C(=O)OC[C@H]1O[C@@H](O[C@]23CC4C2(COC(=O)c2ccccc2)[C@H]2O[C@]4(O)C[C@]3(C)O2)[C@H](O)[C@@H](O)[C@@H]1O | 27.5 | 23.3 | inactive | 40.8 | Non-Toxic | inactive | inactive | > 100 | 38.7 | inactive | inactive | inactive | inactive | 8.58 | inactive |
| C[C@@H]1C[C@H]2[C@@H]3CCC4=CC(=O)C=C[C@]4(C)[C@@]3(F)[C@@H](O)C[C@]2(C)[C@@]1(O)C(=O)CO [DEXAMETHASONE] |  |  |  |  |  |  |  | 8.3 |  |  |  |  |  |  |  |
| CC(C)=CCC/C(C)=C/C(=O)O[C@@H]1O[C@H](CO[C@@H]2O[C@@H](C)[C@H](O)[C@@H](O)[C@H]2O)[C@@H](O)[C@H](O)[C@H]1O | 29.2 | 21.4 | inactive | 41 | Non-Toxic | inactive | inactive | > 100 | 33.4 | inactive | inactive | inactive | inactive | 21.4 | inactive |
| C[C@]1(C(=O)OC[C@H]2O[C@@H](O[C@]34CC5C3(COC(=O)c3ccccc3)[C@H]3O[C@]5(O)C[C@]4(C)O3)[C@H](O)[C@@H](O)[C@@H]2O)[C@@H]2CC[C@@H](CO)[C@H]1C2 | 22.1 | 20.9 | inactive | 40.7 | Non-Toxic | inactive | inactive | > 100 | 39.5 | inactive | inactive | inactive | inactive | 19.7 | inactive |
| C[C@]1(C(=O)OC[C@H]2O[C@@H](O[C@]34CC5C3(COC(=O)c3ccccc3)[C@H]3O[C@]5(O)C[C@]4(C)O3)[C@H](O)[C@@H](O)[C@@H]2O)[C@@H]2CC[C@H](CO)[C@H]1C2 | 25.8 | 22.8 | inactive | 44.6 | Non-Toxic | inactive | inactive | > 100 | 29.3 | inactive | inactive | inactive | inactive | 16.5 | inactive |
